Active and inactive are the calls of the source. The calls are words filed in the database; no cut-off is given here.
Assays:
NCI-H292 [1] = assay: Cytotoxicity against human NCI-H292 cells assessed as cell death at 100 ug/ml after 72 hrs by MTT assay; format: functional
Method in brief: (§1)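 Single-concentration colorimetric MTT screen of test compounds at a fixed final concentration. Incubation was 72 h, and the read-out was growth inhibition of the tumour cell lines. Values are given as means with standard deviations. Doxorubicin served as the positive control.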

MCF7 [2] = assay: Cytotoxicity against human MCF7 cells assessed as cell death at 100 ug/ml after 72 hrs by MTT assay; format: functional; method in brief: as §1
K562 [3] = assay: Cytotoxicity against human K562 cells assessed as cell death at 100 ug/ml after 72 hrs by MTT assay; format: functional; method in brief: as §1
[4] = Cytotoxicity against human HL60 cells assessed as cell death at 100 ug/ml after 72 hrs by MTT assay; format: functional, HL-60; method in brief: as §1
J774.A1 = assay: Cytotoxicity against mouse J774.A1 cells at 100 ug/ml after 72 hrs by MTT assay; format: cell-based; settings: j774.a1, 72 h
Method in brief: (§2)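 Single-concentration screen of mouse cells at 100 µg/mL final concentration. Viability read by colorimetric MTT assay after 72 h of incubation; percent growth inhibition given as means (standard deviations); doxorubicin as positive control.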

RAW264.7 = assay: Cytotoxicity against mouse RAW264.7 cells at 100 ug/ml after 72 hrs by MTT assay; format: cell-based; settings: raw264.7, 72 h; method in brief: as §2
[5] = Cytotoxicity against human Hep2 cells assessed as cell death at 100 ug/ml after 72 hrs by MTT assay; format: functional, HEp-2; method in brief: as §1
HEp-2 = assay: Cytotoxicity against human Hep2 cells after 72 hrs by MTT assay; format: functional, cell-based
Method in brief: (§3)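 Colorimetric MTT assay on human tumour cells after 72 h of incubation; values expressed as means (standard deviations), with doxorubicin as positive control.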

NCI-H292 [6] = assay: Cytotoxicity against human NCI-H292 cells after 72 hrs by MTT assay; format: functional, cell-based; method in brief: as §3
MCF7 [7] = assay: Cytotoxicity against human MCF7 cells after 72 hrs by MTT assay; format: functional, cell-based; method in brief: as §3
K562 [8] = assay: Cytotoxicity against human K562 cells after 72 hrs by MTT assay; format: functional, cell-based; method in brief: as §3
HL-60 = assay: Cytotoxicity against human HL60 cells after 72 hrs by MTT assay; format: functional, cell-based; method in brief: as §3

| Compound | Activity (NCI-H292 [1]) [%] | Activity (MCF7 [2]) [%] | Activity (K562 [3]) [%] | Activity [4] [%] | Activity (J774.A1) [%] | Activity (RAW264.7) [%] | Activity [5] [%] | TGI (HEp-2) | TGI (NCI-H292 [6]) | TGI (MCF7 [7]) | TGI (K562 [8]) | TGI (HL-60) |
| --- | --- | --- | --- | --- | --- | --- | --- | --- | --- | --- | --- | --- |
| CCC(O)C#CCCO (stereo unspecified) | 15.5 | 34.3 | 0 | 5.1 | 42.6 | 6.1 | 12.9 | – | – | – | – | – |
| CC[C@@H](O)C#CCO | 55.7 | 52.5 | 40.9 | 12.1 | 0.2 | 9.6 | 38.8 | – | – | – | – | – |
| CCC(C)(O)C#CCO (stereo unspecified) | 5 | 27.2 | 16 | 13.3 | 61.2 | 0 | 0 | – | – | – | – | – |
| CC(O)CC#CCCO (stereo unspecified) | 71.5 | 69.5 | 0 | 9.6 | 15.7 | 19.3 | 84.1 | – | – | – | – | – |
| CC(O)CC#CCO (stereo unspecified) | 20.2 | 0 | 0 | 11 | 60.8 | 8.5 | 14.8 | – | – | – | – | – |
| CCCCCC(O)C#CCO (stereo unspecified) | 100 | 100 | 100 | 100 | 100 | 100 | 100 | Active | Active | Active | Active | Active |
| CC(O)C#CCCO (stereo unspecified) | 0.3 | 17.8 | 25.1 | 0 | 16.5 | 9.4 | 2.2 | – | – | – | – | – |
| CCC(O)C#CCO (stereo unspecified) | 100 | 100 | 100 | 100 | 100 | 100 | 100 | Active | Active | Active | Active | Active |
| CC(O)C#CCO (stereo unspecified) | 100 | 100 | 100 | 100 | 100 | 100 | 100 | Active | Active | Active | Active | Active |
| CC[C@H](O)C#CCO | 85 | 51.6 | 27 | 1.4 | 1.7 | 19.5 | 31.3 | – | – | – | – | – |
| CC(O)C#CC(O)(c1ccccc1)c1ccccc1 (stereo unspecified) | 91 | 27.3 | 80 | 96.1 | 93.1 | 95 | 84 | – | – | – | – | – |
| CCCC(O)C#CCO (stereo unspecified) | 100 | 100 | 100 | 100 | 100 | 100 | 100 | Active | Active | Active | Active | Active |
| CC(O)C#CC1(O)CCCCC1 (stereo unspecified) | 6.6 | 40.8 | 16.7 | 8.9 | 57.5 | 4.2 | 9.3 | – | – | – | – | – |
| CC(C)C(O)C#CCCO (stereo unspecified) | 49.9 | 54.1 | 0 | 0 | 30.4 | 17.8 | 85.7 | – | – | – | – | – |
| OCC#CC(O)c1ccccc1 (stereo unspecified) | 86.9 | 68.1 | 3.8 | 29.5 | 17.1 | 16 | 28.1 | – | – | – | – | – |
| COc1cccc2c1C(=O)c1c(O)c3c(c(O)c1C2=O)C[C@@](O)(C(=O)CO)C[C@@H]3O[C@H]1C[C@H](N)[C@H](O)[C@H](C)O1 [DOXORUBICIN] | 94.1 | 74.8 | 91.7 | 92.9 | 96 | 96.5 | 79.4 | – | – | – | – | – |
| CC(C)C(O)C#CCO (stereo unspecified) | 69.8 | 28.7 | 20.9 | 0 | 2 | 17.8 | 42.7 | – | – | – | – | – |
| CC(C)C(O)C#CC(C)(C)O (stereo unspecified) | 21.5 | 40.7 | 9.7 | 7.3 | 55.3 | 0 | 0 | – | – | – | – | – |

Reference: ChEMBL document CHEMBL3797096, “Synthesis and in vitro evaluation of (R), (S) and (R/S)-2-hexyne-1,4-diol, a natural product produced by fungus Clitocybe catinus, and related analogs as potential anticancer agents” (Bioorg Med Chem Lett, 2016)
